Experimental data gathered from unrelated publications.
Lines come from different studies, so protocols differ.
Target: Eukaryotic translation initiation factor 2-alpha kinase 3 (EIF2AK3, Homo sapiens, UniProt Q9NZJ5)
Sequence (Q9NZJ5 30-1116, as in one of the studies): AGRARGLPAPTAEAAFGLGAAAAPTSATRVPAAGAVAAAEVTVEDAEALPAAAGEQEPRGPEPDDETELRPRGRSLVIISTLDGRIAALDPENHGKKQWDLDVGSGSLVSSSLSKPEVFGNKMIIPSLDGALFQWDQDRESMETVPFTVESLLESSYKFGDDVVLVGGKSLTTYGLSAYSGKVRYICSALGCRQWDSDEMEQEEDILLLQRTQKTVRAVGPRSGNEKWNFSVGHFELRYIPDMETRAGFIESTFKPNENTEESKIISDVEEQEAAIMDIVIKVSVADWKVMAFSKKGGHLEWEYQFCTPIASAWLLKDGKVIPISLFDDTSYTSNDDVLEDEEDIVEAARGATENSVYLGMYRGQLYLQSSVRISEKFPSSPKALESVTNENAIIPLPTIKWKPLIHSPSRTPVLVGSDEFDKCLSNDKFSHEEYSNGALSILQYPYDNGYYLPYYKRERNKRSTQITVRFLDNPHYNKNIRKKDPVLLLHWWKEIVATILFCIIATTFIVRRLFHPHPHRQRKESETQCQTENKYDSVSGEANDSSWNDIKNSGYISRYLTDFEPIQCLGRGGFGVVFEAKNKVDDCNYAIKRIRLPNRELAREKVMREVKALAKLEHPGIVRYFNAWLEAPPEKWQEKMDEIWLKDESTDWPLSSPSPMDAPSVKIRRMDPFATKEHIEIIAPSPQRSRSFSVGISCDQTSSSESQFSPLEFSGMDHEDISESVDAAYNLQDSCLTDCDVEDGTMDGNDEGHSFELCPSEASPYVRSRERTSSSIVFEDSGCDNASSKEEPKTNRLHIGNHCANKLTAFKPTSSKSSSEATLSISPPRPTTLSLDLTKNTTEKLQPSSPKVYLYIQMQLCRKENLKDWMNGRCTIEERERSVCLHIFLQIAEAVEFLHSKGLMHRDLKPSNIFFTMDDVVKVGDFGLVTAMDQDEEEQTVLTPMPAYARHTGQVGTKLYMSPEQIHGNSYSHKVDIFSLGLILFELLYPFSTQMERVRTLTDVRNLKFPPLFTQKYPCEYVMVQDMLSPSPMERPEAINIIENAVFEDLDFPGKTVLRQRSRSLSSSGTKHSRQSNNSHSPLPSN

SMILES	read-out	mode	technique	tested at	quantity	value
COc1cccc2c(NCc3ccccc3)nc(-n3c(N)nc4ccccc43)nc12	target engagement in cells	inhibitor	chemoproteomics	20 mM	inhibition	-7.4%
CC(C)(C)c1nc2c(s1)c1nc(N)ncc1c1ccc(NS(=O)(=O)c3c(F)cccc3F)c(F)c12	enzyme activity	inhibitor	radiometric	1 µM	remaining activity	47%
COc1cc(/C=C/C(=O)CC(=O)/C=C/c2ccc(O)c(OC)c2)ccc1O	enzyme activity	inhibitor		1 µM	activity vs control	95%
CC/C(=N\NC(=O)NCc1cccc(O)c1)c1ccc(O)c(C)c1O	enzyme activity	inhibitor		0.1 µM	inhibition	4.2%
Cc1ccc(NC(=O)c2ccc(C)c(C(F)(F)F)c2)cc1C#Cc1nn(C2CCC(O)CC2)c2ncnc(N)c12 (stereo not drawn)	cell-free assay			10 µM	remaining signal	39%
Cc1cnc(NC2CCOCC2)nc1-n1cnc(C(=O)NC(CN)c2cc(F)cc(Cl)c2)c1 (stereo not drawn)	enzyme activity	inhibitor	radiometric	1 µM	remaining activity	101%
CCN(CC)c1ccc(C2=NNC(=O)CC2C)cc1[N+](=O)[O-] (stereo not drawn)	enzyme activity	inhibitor		10 µM	remaining activity	110%
Cc1cc(NC(=O)c2cccc3cc(-c4cccc5[nH]nc(N)c45)ccc23)ccc1F	enzyme activity	inhibitor		0.1 µM	activity vs control	94%
Cc1ccc(C(=O)NCc2ccsc2)cc1C#Cc1cn(C(C)C)c2ncnc(N)c12	enzyme activity	inhibitor		1 µM	activity vs control	82%
CCCCNc1ncc2c(-c3ccc(F)cc3)nn(C[C@H]3CC[C@H](N)CC3)c2n1	target engagement in cells	inhibitor	chemoproteomics	20 mM	inhibition	17%
CNC(=O)c1cc2c(Oc3ccc(NC(=O)C4(C(=O)Nc5ccc(F)cc5)CC4)cc3)ccnc2cc1OC	enzyme activity	inhibitor	radiometric	1 µM	inhibition	73%
CC(C)(C)c1nc(-c2cccc(NS(=O)(=O)c3c(F)cccc3F)c2F)c(-c2ccnc(N)n2)s1	enzyme activity	inhibitor	radiometric	1 µM	remaining activity	4%
CN1CC(Oc2cnc(C#N)cc2-c2ccn3nc(NC(=O)C4CC4)cc3c2)C1	enzyme activity	inhibitor		1 µM	inhibition	0%
COc1cc(Nc2cnc(C#N)c(O[C@H](C)CN(C)C)n2)ncc1-c1cnn(C)c1	enzyme activity	inhibitor	radiometric	1 µM	remaining activity	101%
FC(F)(F)Oc1cccc(-c2cnc3ccc(-c4ccncc4)nn23)c1	enzyme activity	inhibitor	radiometric	1 µM	activity vs control	74%
